Values after ≈ are worked out from the molar mass of the structure shown. Active and inactive are the calls of the source. The calls are words filed in the database; no cut-off is given here.

The test system of experiment [1] is Haemophilus influenzae. Kind of experiment: Antibacterial activity against nontypeable beta-lactamase-negative ampicillin-resistant Haemophilus influenzae 4437 infected in mouse ddY assessed as decrease in viable bacterial count at 40 mg/kg, po bid for 3 days. The format is functional. A digest of the protocol:
(§1)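 Male ddY SPF mice, 6 weeks old, with a tube placed into the main bronchus 7 days before intratracheal challenge under pentobarbital. Drug given in DMSO orally twice daily from 24 h post-infection for 3 days. Mice killed 12 h after the last dose. Lungs homogenized in 1.0 ml PBS, serially diluted and plated on chocolate agar overnight at 37°C, 5% CO2. Four experiments.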

In experiment [2] the test system is Mus musculus. Nature of the experiment: Antiinflammatory activity against nontypeable beta-lactamase-negative ampicillin-resistant Haemophilus influenzae 4437 infected in mouse ddY assessed as decrease in IL1-beta level in bronchoalveolar lavage fluid at 40 mg/kg, po bid for 3 days relative to control. The format is functional, organism-based. Also on record: dose 40 mg/kg. As to conditions: Lung. The method, boiled down:
(§2)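 Intubated ddY mice challenged intratracheally, then dosed orally twice daily from 24 h for 3 days and killed 12 h after the last dose. BAL done with 3 × 1.0 ml saline, pooled per animal. MIP-2 and IL-1β in BAL fluid measured by mouse ELISA kits. Four experiments.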

Experiment [3] relates to Mus musculus. Kind of experiment: Antiinflammatory activity against nontypeable beta-lactamase-negative ampicillin-resistant Haemophilus influenzae 4437 infected in mouse ddY assessed as decrease in neutrophil count in bronchoalveolar lavage fluid at 40 mg/kg, po bid for 3 days. It is filed as functional, organism-based. Also on record: dose 40 mg/kg. The following applies: Lung. A digest of the protocol: (§3)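 Intubated ddY mice challenged intratracheally, then dosed orally twice daily from 24 h for 3 days and lavaged 12 h after the last dose (3 × 1.0 ml saline, pooled). Total cells counted with Turk stain. Differentials counted on 100 cytocentrifuged cells stained with Diff-Quick. Four experiments.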

Experiment [4] has as its system Mus musculus. Nature of the experiment: Antiinflammatory activity against nontypeable beta-lactamase-negative ampicillin-resistant Haemophilus influenzae 4437 infected in mouse ddY assessed as decrease in MIP-2 level in bronchoalveolar lavage fluid at 40 mg/kg, po bid for 3 days relative to control. The format is functional, organism-based. Set-up: dose 40 mg/kg. As to conditions: Lung. A digest of the protocol:
as §2

Experiment [5] has as its system Mus musculus. Kind of experiment: Antiinflammatory activity against nontypeable beta-lactamase-negative ampicillin-resistant Haemophilus influenzae 4437 infected in mouse ddY assessed as decrease in total cell count in bronchoalveolar lavage fluid at 100 mg/kg, po bid for 3 days. The format is functional, organism-based. Also on record: dose 100 mg/kg. As to conditions: Lung. A digest of the protocol: as §3

Experiment [6] concerns Mus musculus. Kind of experiment: Antiinflammatory activity against nontypeable beta-lactamase-negative ampicillin-resistant Haemophilus influenzae 4437 infected in mouse ddY assessed as decrease in MIP-2 level in bronchoalveolar lavage fluid at 100 mg/kg, po bid for 3 days relative to control. It is filed as functional, organism-based. Also on record: dose 100 mg/kg. As to conditions: Lung. A digest of the protocol: as §2

In experiment [7] the test system is Haemophilus influenzae. Nature of the experiment: Antibacterial activity against macrolide-resistant Haemophilus influenzae 4437 infected in NCI-H292 cells assessed as decrease in viable bacterial count at 64 ug/ml by 3-h invasion assay. The format is functional, organism-based. The method, boiled down:
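NCI-H292 cells in RPMI 1640 with 10% FBS, seeded at 5 × 10^5/well, then held in 0.5% FBS for 24 h at confluence. Infected with 10 µl of about 6 × 10^6 CFU/ml bacteria for 3 h at 37°C, 5% CO2. Washed, then gentamicin 200 µg/ml with drug for 2 h. Lysed in 1% Triton X-100; intracellular CFU counted on chocolate agar. Three experiments.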

In experiment [8] the test system is Mus musculus. Kind of experiment: Antiinflammatory activity against nontypeable beta-lactamase-negative ampicillin-resistant Haemophilus influenzae 4437 infected in mouse ddY assessed as decrease in IL1-beta level in bronchoalveolar lavage fluid at 100 mg/kg, po bid for 3 days relative to control. It is filed as functional, organism-based. Also on record: dose 100 mg/kg. The following applies: Lung. The method, boiled down: as §2

The subject of experiment [9] is Mus musculus. Nature of the experiment: Antiinflammatory activity against nontypeable beta-lactamase-negative ampicillin-resistant Haemophilus influenzae 4437 infected in mouse ddY assessed as decrease in total cell count in bronchoalveolar lavage fluid at 40 mg/kg, po bid for 3 days. It is filed as functional, organism-based. Also on record: dose 40 mg/kg. The following applies: Lung. A digest of the protocol:
as §3

Experiment [10] concerns Haemophilus influenzae. Nature of the experiment: Antibacterial activity against nontypeable beta-lactamase-negative ampicillin-resistant Haemophilus influenzae 4437 infected in mouse ddY assessed as decrease in viable bacterial count at 100 mg/kg, po bid for 3 days. It is filed as functional. A digest of the protocol: as §1
Experiment [11] relates to Haemophilus influenzae. Kind of experiment: Antibacterial activity against nontypeable beta-lactamase-negative ampicillin-resistant Haemophilus influenzae 4437. It is filed as functional. A digest of the protocol:
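MIC by CLSI broth dilution in Haemophilus Test Medium, inoculum 10^5 CFU/ml, tested in duplicate. β-lactamase production checked by nitrocefin test.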

The test system of experiment [12] is Mus musculus. Nature of the experiment: Antiinflammatory activity against nontypeable beta-lactamase-negative ampicillin-resistant Haemophilus influenzae 4437 infected in mouse ddY assessed as decrease in neutrophil count in bronchoalveolar lavage fluid at 100 mg/kg, po bid for 3 days relative to control. It is filed as functional, organism-based. Also on record: dose 100 mg/kg. As to conditions: Lung. A digest of the protocol:
as §3

The test system of experiment [13] is Mus musculus. Kind of experiment: Antiinflammatory activity against nontypeable beta-lactamase-negative ampicillin-resistant Haemophilus influenzae infected in mouse ddY assessed as inflammatory changes in lung at 40 mg/kg, po bid for 3 days relative to control. The format is functional, organism-based. Also on record: dose 40 mg/kg. A digest of the protocol:
(§4)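 Intubated ddY mice challenged intratracheally, then dosed orally twice daily for 3 days. Lungs fixed in 10% buffered formalin, stained with hematoxylin and eosin, and examined at ×200 for inflammatory cell infiltration of alveoli and bronchioles.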

In experiment [14] the test system is Mus musculus. Kind of experiment: Antiinflammatory activity against nontypeable beta-lactamase-negative ampicillin-resistant Haemophilus influenzae infected in mouse ddY assessed as inflammatory changes in lung at 100 mg/kg, po bid for 3 days relative to control. The format is functional, organism-based. Set-up: dose 100 mg/kg. The method, boiled down:
as §4

For `CC[C@H]1OC(=O)[C@H](C)[C@@H](O[C@H]2C[C@@](C)(OC)[C@@H](O)[C@H](C)O2)[C@H](C)[C@@H](O[C@@H]2O[C@H](C)C[C@H](N(C)C)[C@H]2O)[C@](C)(OC)C[C@@H](C)C(=O)[C@H](C)[C@@H](O)[C@]1(C)O` [CLARITHROMYCIN], the log10CFU/ml in the experiment with Haemophilus influenzae [1] came to 5.8; in the experiment with Haemophilus influenzae [10], 4.6. Besides, the outcome in the experiment with Mus musculus [2], with Mus musculus [3], in the experiment with Mus musculus [4], with Mus musculus [5], with Mus musculus [6] and in the experiment on Haemophilus influenzae [7] was Active. Moreover, the result in the experiment with Mus musculus [8], with Mus musculus [9], in the experiment with Mus musculus [12], with Mus musculus [13] and in the experiment on Mus musculus [14] was Active. In the experiment with Haemophilus influenzae [11], the MIC stood at 64 µg/mL (≈ 85.6 µM).
`CC1(C)S[C@@H]2[C@H](NC(=O)[C@H](N)c3ccccc3)C(=O)N2[C@H]1C(=O)O` [AMPICILLIN]: the MIC with Haemophilus influenzae [11] is 16 µg/mL (≈ 45.8 µM).
